The values that follow come from PubChem BioAssay.

Activity calls are given as the source filed them. Cut-off read from the data, not from the text of the source, unless noted: active = inhibition above about 30%; inactive = the rest.

One may read the viability as a read-out of living cells in per cent, often relative to untreated cells. As a reminder, the inhibition is the relative decrease from the control value, in per cent.

Assay [1] can be described thus: SK-BR-3 cell growth inhibitors, pilot screen, 24 h, human (AID 572;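 active = viability at or below 10% of carrier control in both of two separate runs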;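 note: compound exposure lasted between 18 and 24 h rather than exactly 24 h; 100% = carrier-treated control wells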). Particulars: SK-BR-3 viability, CellTiter-Glo luminescence, at 10 µM, stronger effect = lower value. (Cellular ATP, detected with luciferase, serves as a proxy for viable cell number.)
Assay [2] is described as follows: HUVEC growth inhibition – cell-based, human, primary screen (AID 575;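 active = viability at or below 30% in both replicate assays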;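 note: 100% = median of untreated cell wells with 0.1% DMSO on each plate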). The note with it: HUVEC proliferation, CellTiter-Glo luminescence, 72 h; at 10 µM; stronger effect = lower value. In a few lines:
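system = HUVEC primary cells | amount = 1250 cells/well | buffer or medium = supplemented EBM, 2% fetal bovine serum | dosing = single-point 10 µM, DMSO 0.1% final | times = 72 h compound incubation | detection = CTG luminescence | read-out = % viability relative to median vehicle-well signal on each plate | control set = vehicle and MePR control wells | format = collagen-coated 384-well format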

A short description of assay [3]: growth inhibitors of H69AR lung tumor, primary screen, human, duplicate replicates (AID 580;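 active = viability at or under a set limit in both replicates, limit being median viability minus 3 SD, cut at about 48% in these data, passing the limit was not always enough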;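 note: 100% = mean luminescence of untreated wells and 0% = no signal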). Particulars: H69AR lung tumor cells viability, ATP luminescence, 72 h; at 10 µM; stronger effect = lower value.
The nature of assay [4]: reversal of MRP1-mediated doxorubicin resistance, pilot screen, H69AR cells, doxorubicin co-treatment (AID 601;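 active = viability loss from added drug above about 55%, and viability with drug at most 40%, in both replicates, limit read from the data, passing the limit was not always enough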). The note with it: CellTiter-Glo, 72 h, at 10 µM; for differential viability (reversal): stronger effect = higher value.
The nature of assay [5]: 384-well plate pilot, post-Golgi transport modulator project, inhibition of yeast transport mutant growth (AID 636; in the data active = inhibition above about 31%). The note with it: absorbance 615 nm, about 18 h, stronger effect = higher value.
The nature of assay [6]: growth suppression of yeast trafficking mutant, preliminary HTS, modulators of trafficking downstream of Golgi apparatus project, 1536-format plate, OD 615 nm (AID 637). The note with it: yeast transport mutant growth, absorbance 615 nm, 18 h; stronger effect = higher value.
The mark [7] stands for this setting: H69AR cells + 2 uM doxorubicin, measured here: viability with 2 uM doxorubicin, stronger effect = lower value.
[8] abbreviates: H69AR cells, compound alone cytotoxicity.

For `N#CC1=C(N)C(C#N)(C#N)[C@H](c2ccsc2)[C@H]2COCC=C12`, the viability in assay [1] is 126% (inactive); in assay [2], 96% (inactive); in assay [3], 97.4% (inactive); in assay [4] (setting [7]), 95.1%; in assay [4] (setting [8]) it was 97.4%. The differential viability (reversal) in assay [4] (H69AR cells + 2 uM doxorubicin) is 2.33% (inactive). Besides, the figures for the inhibition in assay [5] and in assay [6] were -6.03% (inactive) and 2.58% (inactive), respectively.
On to `Cc1cc(NS(=O)(=O)Cc2ccccc2)cc(C)c1OCC(=O)N1CCOCC1`, for which the viability is 95% (inactive) in assay [1]; 92.1% (inactive) in assay [2]; 94.6% (inactive) in assay [3]; 74.4% in assay [4] (setting [7]); 94.6% in assay [4] (setting [8]). In assay [4] (H69AR cells + 2 uM doxorubicin), the differential viability (reversal) was 20.2% (inactive). Further, the inhibition was -0.52% (inactive) in assay [5] and 0% (inactive) in assay [6].
Take `COc1ccc(C/C(O)=C(\C#N)c2nc3ccccc3s2)cc1`: the viability is 86% (inactive) in assay [1]; 48.8% (inactive) in assay [2]; 83.1% (inactive) in assay [3]; 91.3% in assay [4] (setting [7]); 83.1% in assay [4] (setting [8]). In addition, the differential viability (reversal) in assay [4] (H69AR cells + 2 uM doxorubicin) is -8.21% (inactive). For the same compound, the inhibition in assay [5] is -2.93% (inactive); in assay [6], 0.36% (inactive).
Consider `Cc1ccc2c(c1)nnn2C1CCN(C(=O)NC23CC4CC(CC(C4)C2)C3)CC1`, for which the viability was 72% (inactive) in assay [1]; 102% (inactive) in assay [2]; 92.1% (inactive) in assay [3]; 83.7% in assay [4] (setting [7]); 92.1% in assay [4] (setting [8]). For the same compound, the differential viability (reversal) in assay [4] (H69AR cells + 2 uM doxorubicin) was 8.39% (inactive). Moreover, the values for the inhibition in assay [5] and in assay [6] were -8.08% (inactive) and 0.16% (inactive), respectively.
With `CCCCc1nc(NCCN2CCOCC2)c(C#N)c2c1COC(C)(C)C2`, the viability in assay [1] was 76% (inactive); in assay [2], 94.1% (inactive); in assay [3] it was 91.6% (inactive); in assay [4] (setting [7]) it was 87.5%; in assay [4] (setting [8]), 91.6%. The differential viability (reversal) in assay [4] (H69AR cells + 2 uM doxorubicin) was 4.02% (inactive). Besides, the inhibition was 5.48% (inactive) in assay [5] and 6.77% (inactive) in assay [6].
Regarding `Cc1cc(C)nc(SCc2nnc(SCC(=O)Nc3ncc(C)s3)n2Cc2ccco2)n1`, the viability in assay [1] is 91% (inactive); in assay [2], 97.1% (inactive); in assay [3], 90.4% (inactive); in assay [4] (setting [7]), 82.6%; in assay [4] (setting [8]), 90.4%. Besides, the differential viability (reversal) in assay [4] (H69AR cells + 2 uM doxorubicin) is 7.87% (inactive). The inhibition was -7.87% (inactive) in assay [5] and -5.09% (inactive) in assay [6].
As for `Cc1cccc(-n2nnnc2SCc2csc(-c3ccccc3)n2)c1`, the viability in assay [1] was 95% (inactive); in assay [2], 101% (inactive); in assay [3] it was 93.9% (inactive); in assay [4] (setting [7]) it was 88%; in assay [4] (setting [8]), 93.9%. In assay [4] (H69AR cells + 2 uM doxorubicin), the differential viability (reversal) is 5.89% (inactive). Also, the inhibition is 6.44% (inactive) in assay [5] and 2.58% (inactive) in assay [6].
Regarding `COc1ccc(N=C2C(=O)Nc3ccccc32)cc1`, the viability in assay [1] is 103% (inactive); in assay [2] it was 66.7% (inactive); in assay [3], 75.4% (inactive); in assay [4] (setting [7]), 79.5%; in assay [4] (setting [8]), 75.4%. In addition, the differential viability (reversal) in assay [4] (H69AR cells + 2 uM doxorubicin) is -4.16% (inactive). In addition, the inhibition in assay [5] was -0.4% (inactive); in assay [6], -1.45% (inactive).
`CC1(C)CC(=O)c2sc(NS(C)(=O)=O)nc2C1`: the viability in assay [1] is 119% (inactive); in assay [2], 101% (inactive); in assay [3], 96% (inactive); in assay [4] (setting [7]), 83.2%; in assay [4] (setting [8]), 96%. Moreover, the differential viability (reversal) in assay [4] (H69AR cells + 2 uM doxorubicin) is 12.7% (inactive). Moreover, the inhibition was -6.16% (inactive) in assay [5] and 1.94% (inactive) in assay [6].
As for `COc1ccc(C(=O)Nc2ccc(S(=O)(=O)Nc3onc(C)c3C)cc2)cc1`, the viability was 91% (inactive) in assay [1]; 108% (inactive) in assay [2]; 117% (inactive) in assay [3]; 93.4% in assay [4] (setting [7]); 117% in assay [4] (setting [8]). Further, the differential viability (reversal) in assay [4] (H69AR cells + 2 uM doxorubicin) was 23.6% (inactive). In addition, the inhibition is -2.03% (inactive) in assay [5] and -0.91% (inactive) in assay [6].
`O=c1[nH]c2cc3c(cc2cc1C(c1nnnn1C1CCCCC1)N1CCSCC1)OCCO3` (stereo unspecified): the viability in assay [1] is 97% (inactive); in assay [2], 93.1% (inactive); in assay [3], 98.8% (inactive); in assay [4] (setting [7]), 100%; in assay [4] (setting [8]), 98.8%. Moreover, the differential viability (reversal) in assay [4] (H69AR cells + 2 uM doxorubicin) was -1.53% (inactive). Further, the inhibition in assay [5] is -0.81% (inactive); in assay [6], 1.45% (inactive).
Regarding `O=C(NCC(=O)N(Cc1cccs1)C(C(=O)NC1CCCC1)c1ccncc1)c1ccco1` (stereo unspecified), the viability in assay [1] is 102% (inactive); in assay [2] it was 109% (inactive); in assay [3] it was 85.7% (inactive); in assay [4] (setting [7]), 83.5%; in assay [4] (setting [8]), 85.7%. The differential viability (reversal) in assay [4] (H69AR cells + 2 uM doxorubicin) is 2.2% (inactive). For the same compound, the inhibition in assay [5] is -0.54% (inactive); in assay [6], 16.4% (inactive).
In the case of `C=CCN=C1SCC(=O)N1S(=O)(=O)c1ccc(C)cc1`, the viability was 88% (inactive) in assay [1]; 89.1% (inactive) in assay [2]; 113% (inactive) in assay [3]; 99.4% in assay [4] (setting [7]); 113% in assay [4] (setting [8]). The differential viability (reversal) in assay [4] (H69AR cells + 2 uM doxorubicin) was 13.6% (inactive). The inhibition was -4.73% (inactive) in assay [5] and 1.64% (inactive) in assay [6].
For the compound `Cc1cccc(NC(=O)c2ccc(S(=O)(=O)N(C)C)cc2)n1`, the viability in assay [1] was 112% (inactive); in assay [2], 96.1% (inactive); in assay [3], 94.2% (inactive); in assay [4] (setting [7]), 91.4%; in assay [4] (setting [8]), 94.2%. Besides, the differential viability (reversal) in assay [4] (H69AR cells + 2 uM doxorubicin) was 2.72% (inactive). In addition, the inhibition in assay [5] was -0.8% (inactive); in assay [6] it was 2.73% (inactive).
Turning to `COc1ccc(S(=O)(=O)NCCSCc2ccco2)cc1Cl`, the viability in assay [1] is 48% (inactive); in assay [2], 102% (inactive); in assay [3] it was 92.4% (inactive); in assay [4] (setting [7]), 91.3%; in assay [4] (setting [8]), 92.4%. The differential viability (reversal) in assay [4] (H69AR cells + 2 uM doxorubicin) is 1.13% (inactive). Besides, the inhibition in assay [5] is -6.3% (inactive); in assay [6], 4% (inactive).
In the case of `CCCCOc1ccc(C(=O)CCN2CCCCC2)cc1`, the viability in assay [1] is 121% (inactive); in assay [2], 46% (inactive); in assay [3], 66.1% (inactive); in assay [4] (setting [7]), 41.4%; in assay [4] (setting [8]) it was 66.1%. The differential viability (reversal) in assay [4] (H69AR cells + 2 uM doxorubicin) is 24.7% (inactive). Also, the inhibition in assay [5] was -2.21% (inactive); in assay [6], 6.17% (inactive).
Take `CC1(C)CC(=O)C=C(NCc2ccncc2)C1`: the viability in assay [1] is 89% (inactive); in assay [2], 113% (inactive); in assay [3], 98.6% (inactive); in assay [4] (setting [7]) it was 125%; in assay [4] (setting [8]), 98.6%. In addition, the differential viability (reversal) in assay [4] (H69AR cells + 2 uM doxorubicin) was -26.3% (inactive). For the same compound, the inhibition in assay [5] is -2.3% (inactive); in assay [6], -3.45% (inactive).
